Assay results taken from article PMC9163588 (The Journal of Biological Chemistry, 2022).

T1: PhlH (Pseudomonas fluorescens, UniProt Q4JIX5, R124A)
T1 sequence (Q4JIX5 1-225 R124A): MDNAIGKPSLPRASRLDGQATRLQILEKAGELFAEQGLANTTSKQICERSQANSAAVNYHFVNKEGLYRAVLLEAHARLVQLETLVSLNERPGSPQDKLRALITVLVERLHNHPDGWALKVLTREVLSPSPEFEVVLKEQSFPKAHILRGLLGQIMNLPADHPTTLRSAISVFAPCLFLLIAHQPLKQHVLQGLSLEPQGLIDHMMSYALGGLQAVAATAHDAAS

T2: PhlH (Pseudomonas fluorescens, UniProt Q4JIX5, L186A)
T2 sequence (Q4JIX5 1-225 L186A): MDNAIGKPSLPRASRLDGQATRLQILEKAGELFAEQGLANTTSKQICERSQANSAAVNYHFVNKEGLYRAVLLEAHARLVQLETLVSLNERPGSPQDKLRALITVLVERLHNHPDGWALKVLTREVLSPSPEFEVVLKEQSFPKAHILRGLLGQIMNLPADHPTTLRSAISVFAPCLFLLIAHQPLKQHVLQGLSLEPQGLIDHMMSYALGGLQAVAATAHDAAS

T3: PhlH (Pseudomonas fluorescens, UniProt Q4JIX5, F173A)
T3 sequence (Q4JIX5 1-225 F173A): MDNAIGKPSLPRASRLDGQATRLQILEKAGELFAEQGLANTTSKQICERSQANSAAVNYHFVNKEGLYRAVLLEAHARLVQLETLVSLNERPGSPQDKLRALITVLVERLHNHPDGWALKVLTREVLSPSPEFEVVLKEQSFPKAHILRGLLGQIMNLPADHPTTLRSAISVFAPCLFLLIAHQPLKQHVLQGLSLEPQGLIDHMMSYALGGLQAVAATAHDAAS

T4: PhlH (Pseudomonas fluorescens, UniProt Q4JIX5, L85A)
T4 sequence (Q4JIX5 1-225 L85A): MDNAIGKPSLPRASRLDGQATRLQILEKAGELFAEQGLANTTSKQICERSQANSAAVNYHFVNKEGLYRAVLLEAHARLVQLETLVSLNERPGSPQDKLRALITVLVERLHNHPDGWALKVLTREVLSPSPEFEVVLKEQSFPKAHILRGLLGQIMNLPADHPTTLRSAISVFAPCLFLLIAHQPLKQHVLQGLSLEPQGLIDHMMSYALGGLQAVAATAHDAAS

T5: PhlH (Pseudomonas fluorescens, UniProt Q4JIX5, H76A)
T5 sequence (Q4JIX5 1-225 H76A): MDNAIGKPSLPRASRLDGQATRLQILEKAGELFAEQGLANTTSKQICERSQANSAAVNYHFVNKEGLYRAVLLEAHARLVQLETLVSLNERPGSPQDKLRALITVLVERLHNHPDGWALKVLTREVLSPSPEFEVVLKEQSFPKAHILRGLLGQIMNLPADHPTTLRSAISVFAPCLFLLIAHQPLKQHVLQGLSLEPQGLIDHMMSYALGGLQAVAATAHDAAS

T6: PhlH (Pseudomonas fluorescens, UniProt Q4JIX5, V190A)
T6 sequence (Q4JIX5 1-225 V190A): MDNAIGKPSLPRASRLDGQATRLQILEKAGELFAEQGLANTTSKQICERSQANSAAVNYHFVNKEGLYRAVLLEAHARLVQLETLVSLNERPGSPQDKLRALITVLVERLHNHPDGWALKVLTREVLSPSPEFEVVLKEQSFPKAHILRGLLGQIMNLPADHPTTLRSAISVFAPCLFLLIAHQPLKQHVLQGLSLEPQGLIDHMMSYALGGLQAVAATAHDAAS

T7: PhlH R124A (Pseudomonas fluorescens 2P24, UniProt Q4JIX5 1-225, R124A)
T7 sequence: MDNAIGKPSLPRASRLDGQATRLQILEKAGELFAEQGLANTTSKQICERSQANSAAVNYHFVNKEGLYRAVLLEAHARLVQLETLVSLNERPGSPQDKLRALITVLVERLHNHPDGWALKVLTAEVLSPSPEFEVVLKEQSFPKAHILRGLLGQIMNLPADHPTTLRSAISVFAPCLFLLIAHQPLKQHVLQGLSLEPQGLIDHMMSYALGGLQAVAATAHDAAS

B1: F1 (phlG operator / upstream region) (dsDNA)
DNA 1: TAGTTCTAATTCAAATTTGACTTTTTATTT
DNA 2: AAATAAAAAGTCAAATTTGAATTAGAACTA

Tests used:
PhlH [1] = target: T1, PhlH; test: isothermal titration calorimetry; type: binding
Procedure, shortened: (§1)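 N-terminally His6-tagged full-length PhlH from P. fluorescens 2P24, with point mutants made by site-directed mutagenesis. Expressed in E. coli Rosetta (DE3) (0.2 mM IPTG, 16 °C, 20 h), then Ni-NTA and gel filtration. ITC at 25 °C in degassed 20 mM Tris-HCl pH 8.0, 100 mM NaCl, 0.5% DMSO. Cell held 0.05–0.1 mM protein; syringe held 0.5–1 mM test compound. First 0.4 µl injection discarded, then 19 × 2.0 µl injections at 2-min spacing. Dilution heats subtracted; one-site fit gave Kd.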

PhlH [2] = target: T2, PhlH; test: isothermal titration calorimetry; type: binding
Procedure, shortened: as §1

PhlH [3] = target: T3, PhlH; test: isothermal titration calorimetry; type: binding
Procedure, shortened: as §1

PhlH [4] = target: T4, PhlH; test: isothermal titration calorimetry; type: binding
Procedure, shortened: as §1

PhlH [5] = target: T5, PhlH; test: isothermal titration calorimetry; type: binding
Procedure, shortened: as §1

PhlH [6] = target: T6, PhlH; test: isothermal titration calorimetry; type: binding
Procedure, shortened: as §1

PhlH R124A = target: T7, PhlH R124A; test: EMSA

Row | Molecule | Kd (PhlH [1]) [µM] | Kd (PhlH [2]) [µM] | Kd (PhlH [3]) [µM] | Kd (PhlH [4]) [µM] | Kd (PhlH [5]) [µM] | Kd (PhlH [6]) [µM] | binding result (PhlH R124A)
1 | CC(=O)c1c(O)cc(O)c(C(C)=O)c1O [2,4-DAPG] | 13.2 | 15.4 | 20.2 | 39 | 10.9 | 24.3 | –
2 | B1 | – | – | – | – | – | – | no binding
